Results taken from article PMC10147382 (ACS chemical neuroscience, 2022).

Experiments:
5-HT2A receptor [1] = molecular target: T1, 5-HT2A receptor (Homo sapiens, UniProt P28223); test: G protein; format: cell-based; details: for decrease in potency versus the alpha-methyl (DOx) counterpart: Gq dissociation (Gq versus G11 for Ariadne/DOM)
Target sequence in this assay (P28223 whole entry): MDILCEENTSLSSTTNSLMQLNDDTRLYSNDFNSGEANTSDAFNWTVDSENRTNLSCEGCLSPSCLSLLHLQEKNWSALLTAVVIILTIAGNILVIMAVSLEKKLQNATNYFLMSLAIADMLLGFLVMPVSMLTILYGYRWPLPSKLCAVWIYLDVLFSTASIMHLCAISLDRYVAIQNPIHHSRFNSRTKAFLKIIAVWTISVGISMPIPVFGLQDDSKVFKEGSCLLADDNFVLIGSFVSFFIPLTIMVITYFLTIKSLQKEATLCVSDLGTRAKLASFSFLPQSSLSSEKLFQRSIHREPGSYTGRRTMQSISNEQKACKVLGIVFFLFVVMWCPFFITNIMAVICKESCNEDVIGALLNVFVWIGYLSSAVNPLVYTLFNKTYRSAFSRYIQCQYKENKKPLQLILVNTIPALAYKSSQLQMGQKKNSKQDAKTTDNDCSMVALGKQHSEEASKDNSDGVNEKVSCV

5-HT2B receptor = 5-HT2B receptor (Homo sapiens, UniProt P41595); test: G protein; format: cell-based; details: Gq dissociation
mice [2] = test: Head twitch response; format: in vivo, mouse; details: for HTR response: 15 min period
5-HT2A receptor [3] = molecular target: T1, 5-HT2A receptor; test: β-arrestin2 recruitment BRET assay; format: cell-based
Target sequence in this assay (P32121 whole entry): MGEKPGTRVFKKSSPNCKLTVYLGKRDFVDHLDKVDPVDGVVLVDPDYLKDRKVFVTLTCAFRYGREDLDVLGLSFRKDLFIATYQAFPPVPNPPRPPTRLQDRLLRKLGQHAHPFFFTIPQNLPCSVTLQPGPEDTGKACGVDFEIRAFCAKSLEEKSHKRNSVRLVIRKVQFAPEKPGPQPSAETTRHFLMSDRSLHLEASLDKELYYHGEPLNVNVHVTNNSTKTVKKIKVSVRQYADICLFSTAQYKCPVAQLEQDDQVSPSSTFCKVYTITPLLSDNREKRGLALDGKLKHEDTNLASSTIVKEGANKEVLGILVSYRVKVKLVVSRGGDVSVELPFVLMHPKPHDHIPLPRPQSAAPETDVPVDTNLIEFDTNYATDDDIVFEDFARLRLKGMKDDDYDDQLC
Target sequence in this assay (P28223 whole entry): as the sequence (P28223 whole entry) above

5-HT2A receptors [4] = details: cited from earlier work
5-HT2A receptors [5] = details: cited from earlier work; remark: listed apart in the source
5-HT2A receptor [6] = molecular target: T1, 5-HT2A receptor; test: Calcium flux assay; format: cell-based
Outline: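 Flp-In 293 T-Rex cells stably carry tetracycline-inducible human 5-HT2A or 5-HT2C. Expression is induced with tetracycline (2 ug/mL) the day before, with about 7,500 cells/well in 1% dialyzed FBS. Cells are loaded with Fluo-4 Direct for 1 h at 37°C in HBSS/20 mM HEPES pH 7.4 with 2.5 mM probenecid, then held 15 min at RT. Fluorescence is read 10 s baseline, then 5-10 min after drug. Peak fold-over-basal or AUC is normalized to % 5-HT, with EC50/Emax from nonlinear regression.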
Target sequence in this assay (P28223 whole entry): as above

5-HT2A receptor [7] = molecular target: T1, 5-HT2A receptor; test: Radioligand displacement assay; format: binding; details: standard radioligand 125I-DOI
Target sequence in this assay (P28223 whole entry): as above

humans = details: cited from earlier work
mice [8] = test: Open field test; format: in vivo, mouse; details: mouse, in vivo
mice [9] = details: cited from earlier work
5-HT2C receptors = details: cited from earlier work
[10] = phosphoinositide turnover ref 40

5-HT2B receptor, sequence (P41595 whole entry): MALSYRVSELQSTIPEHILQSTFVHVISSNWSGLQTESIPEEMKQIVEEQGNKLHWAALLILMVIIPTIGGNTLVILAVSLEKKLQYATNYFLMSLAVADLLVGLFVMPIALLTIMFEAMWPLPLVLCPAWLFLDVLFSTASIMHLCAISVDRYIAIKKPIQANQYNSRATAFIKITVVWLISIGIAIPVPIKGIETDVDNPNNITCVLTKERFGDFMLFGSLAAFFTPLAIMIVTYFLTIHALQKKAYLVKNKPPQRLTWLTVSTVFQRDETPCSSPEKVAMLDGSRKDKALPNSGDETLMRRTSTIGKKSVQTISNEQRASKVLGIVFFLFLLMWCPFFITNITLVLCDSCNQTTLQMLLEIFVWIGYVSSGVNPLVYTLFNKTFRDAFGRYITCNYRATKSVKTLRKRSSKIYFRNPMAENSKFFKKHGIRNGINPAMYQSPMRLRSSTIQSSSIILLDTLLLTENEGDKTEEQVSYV

SMILES: CCC(N)Cc1cc(OC)c(COC)cc1OC (stereo not drawn) [4C-MOM]
- less potent at 5-HT2A compared to Ariadne (5-HT2A receptor [1]; Gq dissociation): approximately 2 fold
- potency at 5-HT2B compared to Ariadne (5-HT2B receptor): twice as potent
- HTR response (mice [2]; s.c.): only residual HTR

SMILES: CCCc1cc(OC)c(CC(N)CC)cc1OC (stereo not drawn) [4C-Pr]
- loss in efficacy versus the alpha-methyl (DOx) counterpart (5-HT2A receptor [1]; Gq dissociation): 15%
- decrease in potency versus the alpha-methyl (DOx) counterpart (5-HT2A receptor [1]): 20-30 fold
- decrease in potency versus the alpha-methyl (DOx) counterpart (5-HT2A receptor [3]): 10 fold
- drop in efficacy versus the alpha-methyl (DOx) counterpart (5-HT2A receptor [3]): 15%

SMILES: CCC(N)Cc1cc(OC)c(C(F)(F)F)cc1OC (stereo not drawn) [4C-TFM]
- HTR after pretreatment with 5-HT2A antagonist MDL100,907 (volinanserin) (mice [2]; MDL100907 0.01 and 0.032 mg/kg ip 15 min prior): completely inhibited

SMILES: CCCC(N)Cc1cc(OC)c(C)cc1OC (stereo not drawn) [5C-D]
- decrease in potency relative to Ariadne (5-HT2A receptor [1]; Figure 3D signaling assays): ~ 2 fold
- drop in efficacy relative to Ariadne (5-HT2A receptor [1]; Figure 3D signaling assays): ~ 15%
- HTR response (mice [2]; s.c.): indistinguishable from vehicle

SMILES: CCN(CC)CCc1c[nH]c2cc(F)ccc12 [6F-DET, 6-fluoro-diethyltryptamine]
- Emax (5-HT2A receptors [4]; [10]): 63%
- drop in efficacy versus DET (5-HT2A receptors [4]; [10]): 20%
- weaker signaling potency (EC50 values) versus DET (5-HT2A receptors [4]; [10]): 6 fold
- affinity for 5-HT2A receptors, DET versus 6F-DET (5-HT2A receptors [5]): nearly identical affinity

SMILES: CC[C@H](N)Cc1cc(OC)c(C)cc1OC [(S)-Ariadne]
- EC50 (5-HT2A receptor [6]; read-out: EC50 (calcium flux)): 132 nM
- Emax (calcium flux) (5-HT2A receptor [6]; relative to 5-HT): 63%
- Ki (5-HT2A receptor [7]): 220 nM

SMILES: CCC(N)Cc1cc(OC)c(C)cc1OC.Cl (stereo not drawn) [Ariadne hydrochloride]
- subjective effect (online experience report) (humans; 50 mg oral plus 25 mg at 90 min, person 77 kg ref 35): MDMA-like effect but no psychedelic effects

SMILES: CCN(CC)CCc1c[nH]c2ccccc12 [DET, diethyltryptamine]
- Emax (5-HT2A receptors [4]; [10]): 82%
- affinity for 5-HT2A receptors, DET versus 6F-DET (5-HT2A receptors [5]): nearly identical affinity

SMILES: COc1cc(CC(C)N)c(OC)cc1I (stereo not drawn) [DOI, reference compound]
- increase in Gq dissociation potency compared to DOM (5-HT2A receptor [1]; Gq dissociation): 20- to 30 fold

SMILES: COc1cc(CC(C)N)c(OC)cc1C (stereo not drawn) [DOM, 2,5-dimethoxy-4-methyl-amphetamine, reference compound]
- Emax (5-HT2A receptor [1]; read-out: Emax (Gq)): 96%
- efficacy (5-HT2A receptor [3]; normalized to 5-HT): 103%
- dose producing classic hallucinogen effects (humans): > 3 mg
- dose producing detectable psychoactive, sub-hallucinogenic effects (humans): 1 to 3 mg
- potency relative to mescaline in humans (humans; per oral administration ref 6): approximately 100 times

SMILES: CCCc1cc(OC)c(CC(C)N)cc1OC (stereo not drawn) [DOPR, reference compound]
- increase in Gq dissociation potency compared to DOM (5-HT2A receptor [1]; Gq dissociation): 20- to 30 fold
- dose of peak (maximum) HTR (mice [2]; s.c.): 1 mg/kg
- time to maximum HTR frequency post-drug administration (mice [2]; s.c.): 10 min
- time in the center of the arena (mice [8]): trend for spending less time in the center of the arena

SMILES: CCC(N)Cc1cc(OC)c(I)cc1OC (stereo not drawn) [iodo-Ariadne]
- increase in potency compared to Ariadne (5-HT2A receptor [1]; Gq dissociation): > 10 fold
- loss in efficacy versus the alpha-methyl (DOx) counterpart (5-HT2A receptor [1]; Gq dissociation): 10%
- decrease in potency versus the alpha-methyl (DOx) counterpart (5-HT2A receptor [1]): 10 fold
- EC50 (5-HT2A receptor [1]; read-out: EC50 (Gq), Gq dissociation BRET): 16 nM
- decrease in potency versus the alpha-methyl (DOx) counterpart (5-HT2A receptor [3]): 5 fold
- drop in efficacy versus the alpha-methyl (DOx) counterpart (5-HT2A receptor [3]): 20%

SMILES: CN(C)CCc1c[nH]c2cccc(O)c12 [psilocin]
- HTR counts (mice [9]): 15-25 HTR events per 15 min
- greater signaling potency in comparison to 6F-DET (5-HT2A receptors [4]): 15 fold
- signaling efficacy (5-HT2A receptors [4]; depending on the specific readout): 50-70%
- greater affinity in comparison to 6F-DET (5-HT2C receptors): 10 fold

SMILES: CN(C)CCc1c[nH]c2cccc(OP(=O)(O)O)c12 [psilocybin]
- HTR counts (mice [9]): 15-25 HTR events per 15 min
